According to ChEMBL document CHEMBL1133562, “Pyrazole ligands: structure-affinity/activity relationships and estrogen receptor-alpha-selective agonists” (J Med Chem, 2000):

Columns and labels:
[1] = biological target: Estrogen receptor beta (Homo sapiens) (UniProt Q92731); assay: Relative binding affinity was determined for Estrogen receptor 2 using 10 nM [3H]E2 as tracer (estradiol 100%)
Outline: (§1)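 Competitive radiometric binding with purified full-length human ERα or ERβ, 10 nM [3H]estradiol tracer. Receptor–tracer complex adsorbed on hydroxylapatite. Incubation at 0 °C for 18-24 h. RBA expressed relative to estradiol = 100%. Mean of at least 2, typically 3 or more, independent determinations (±SD); coefficient of variation 0.3.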

[2] = biological target: T1, Estrogen receptor (Homo sapiens) (UniProt P03372); assay: Relative binding affinity was determined for Estrogen receptor 1 using 10 nM [3H]-E2 as tracer (estradiol 100%); outline: as §1
T1 sequence (whole entry): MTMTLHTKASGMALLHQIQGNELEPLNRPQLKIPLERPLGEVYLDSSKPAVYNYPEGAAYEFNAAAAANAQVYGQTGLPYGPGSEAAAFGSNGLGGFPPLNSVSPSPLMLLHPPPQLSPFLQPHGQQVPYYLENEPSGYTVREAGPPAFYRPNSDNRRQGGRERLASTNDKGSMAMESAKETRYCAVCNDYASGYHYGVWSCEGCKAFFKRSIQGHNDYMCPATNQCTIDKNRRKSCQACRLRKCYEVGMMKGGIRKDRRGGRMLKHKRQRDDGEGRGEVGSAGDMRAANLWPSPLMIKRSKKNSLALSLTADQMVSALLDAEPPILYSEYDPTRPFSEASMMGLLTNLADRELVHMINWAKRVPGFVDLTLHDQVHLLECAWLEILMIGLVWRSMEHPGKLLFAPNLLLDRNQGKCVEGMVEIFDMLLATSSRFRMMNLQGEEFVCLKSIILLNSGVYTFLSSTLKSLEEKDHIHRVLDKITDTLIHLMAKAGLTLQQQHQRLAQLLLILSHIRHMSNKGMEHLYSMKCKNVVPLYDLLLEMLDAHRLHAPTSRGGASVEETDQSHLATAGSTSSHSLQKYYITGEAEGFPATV

[3] = biological target: Estrogen receptor (Homo sapiens) (UniProt Q92731+P03372); assay: RBA ratio between ERalpha and ERbeta; format: protein assay
Chain of Estrogen receptor (Homo sapiens) (UniProt Q92731+P03372) (Q92731 whole entry, looked up, one chain of several): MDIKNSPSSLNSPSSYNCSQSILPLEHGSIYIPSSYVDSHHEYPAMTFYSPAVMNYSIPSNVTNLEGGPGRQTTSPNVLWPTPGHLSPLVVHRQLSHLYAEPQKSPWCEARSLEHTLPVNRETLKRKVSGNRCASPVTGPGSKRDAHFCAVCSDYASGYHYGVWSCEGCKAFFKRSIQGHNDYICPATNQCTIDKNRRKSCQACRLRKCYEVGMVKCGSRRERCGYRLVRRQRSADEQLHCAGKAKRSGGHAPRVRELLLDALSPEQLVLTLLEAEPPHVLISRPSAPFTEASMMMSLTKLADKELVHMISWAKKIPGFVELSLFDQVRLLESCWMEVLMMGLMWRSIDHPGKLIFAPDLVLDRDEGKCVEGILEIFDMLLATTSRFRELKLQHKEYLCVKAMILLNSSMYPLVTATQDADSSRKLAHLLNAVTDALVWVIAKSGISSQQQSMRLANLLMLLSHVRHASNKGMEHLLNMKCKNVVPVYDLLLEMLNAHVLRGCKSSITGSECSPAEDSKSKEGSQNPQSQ

Chain of Estrogen receptor beta (Homo sapiens) (Q92731 whole entry): as the sequence (Q92731 whole entry, looked up, one chain of several) above

| RBA [1] | RBA [2] | Ratio [3] | Structure (SMILES) |
| --- | --- | --- | --- |
| 0.61 | 2.6 | 4.3 | CCc1c(-c2ccc(O)cc2)nn(-c2ccccc2)c1-c1ccccc1 |
| 0.89 | 75 | 84 | CC(C)Cc1c(-c2ccc(O)cc2)nn(-c2ccc(O)cc2)c1-c1ccc(O)cc1 |
| 0.86 | 5.6 | 6.5 | CC(C)c1c(-c2ccc(O)cc2)nn(-c2ccccc2)c1-c1ccc(O)cc1 |
| 0.18 | 14 | 77 | CCCCc1c(-c2ccc(O)cc2)nn(-c2ccc(O)cc2)c1-c1ccc(O)cc1 |
| 0.32 | 8.9 | 28 | CCc1c(-c2ccc(O)cc2)nn(-c2ccc(O)cc2)c1-c1ccccc1 |
|  | 49 |  | CCCc1c(-c2ccc(O)cc2)nn(-c2ccc(O)cc2)c1-c1ccc(O)cc1 |
| 1.1 | 31 | 28 | CCc1c(-c2ccc(O)cc2)nn(-c2ccccc2)c1-c1ccc(O)cc1 |
| 0.52 | 16.8 | 32 | CCCc1c(-c2ccc(O)cc2)nn(-c2ccccc2)c1-c1ccc(O)cc1 |
| 0.8 | 7 | 9 | CCc1c(-c2ccccc2)nn(-c2ccc(O)cc2)c1-c1ccc(O)cc1 |
| 0.15 | 36 | 240 | CCc1c(-c2ccc(O)cc2)nn(-c2ccc(O)cc2)c1-c1ccc(O)cc1 |
| 0.06 | 0.04 | 0.67 | CCc1c(-c2ccccc2)nn(-c2ccccc2)c1-c1ccc(O)cc1 |
| 1.4 | 56 | 40 | CC(C)Cc1c(-c2ccc(O)cc2)nn(-c2ccccc2)c1-c1ccc(O)cc1 |
| 1.5 | 3.1 | 2.1 | CCc1c(-c2ccccc2)nn(-c2ccc(O)cc2)c1-c1ccccc1 |
| 0.47 | 8.7 | 19 | CCCCc1c(-c2ccc(O)cc2)nn(-c2ccccc2)c1-c1ccc(O)cc1 |
| 0.28 | 0.76 | 2.7 | Cc1c(-c2ccc(O)cc2)nn(-c2ccccc2)c1-c1ccc(O)cc1 |
